# Measurements from ChEMBL document CHEMBL1156707, “Insulin-releasing activity of a series of phenylalanine derivatives” (Eur J Med Chem, 2008).
# Legend:
# [1] = Increase in insulin releasing activity in Syrian golden hamster HIT-T15 cells at 1 uM after 1 hr relative to control; assay type: functional, Mesocricetus auratus
# Procedure, shortened: (§1)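 Pre-incubated 1 h, then 1 h with compound at a range of concentrations in DMSO, 37 °C; solvent-matched control. Insulin in medium measured by radioimmunoassay. Mean ± sd, n = 3; EC50 is concentration giving 50% increase in insulin release.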
# [2] = Increase in insulin releasing activity in Syrian golden hamster HIT-T15 cells at 100 uM after 1 hr relative to control; assay type: functional, Mesocricetus auratus; procedure, shortened: as §1
# [3] = Increase in insulin releasing activity in Syrian golden hamster HIT-T15 cells at 10 uM after 1 hr relative to control; assay type: functional, Mesocricetus auratus; procedure, shortened: as §1
# 3T3-L1 [4] = experiment: Effect on insulin sensitizing activity in mouse 3T3-L1 cells assessed as increase in triglyceride accumulation at 10 uM after 7 days; assay type: functional
# Procedure, shortened: (§2)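 3T3-L1 preadipocytes in DMEM/10% FBS, grown to 2 days postconfluence. Differentiation induced with insulin, 0.5 mM IBMX and dexamethasone. Compound (1 or 10 mmol/L, DMSO diluted 1000-fold) present during first 4 days of differentiation; 0.1% DMSO negative control. Day 7: oil red O staining, dye extracted with isopropanol, OD 510 nm. Three or four independent experiments.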
# 3T3-L1 [5] = experiment: Effect on insulin sensitizing activity in mouse 3T3-L1 cells assessed as increase in triglyceride accumulation at 1 uM after 7 days; assay type: functional; procedure, shortened: as §2
# [6] = Increase in insulin releasing activity in Syrian golden hamster HIT-T15 cells after 1 hr; assay type: functional, cell-based, Mesocricetus auratus; procedure, shortened: as §1
# Rattus norvegicus [7] = experiment: Decrease in plasma glucose level in Sprague-Dawley rat at 3 mg/kg, po after 15 mins relative to control; assay type: functional; parameters: scale not given: the % may be the effect or the level left
# Procedure, shortened: (§3)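 Normal SD rats (180–220 g), fasted overnight, 8–10 per group. Single oral dose 3 mg/kg in 0.5% CMC-Na vehicle, then oral glucose 2.5 g/kg immediately after. Caudal-vein blood drawn before dosing and at 15, 30, 60, 120, 180 min. Serum glucose measured by glucose oxidase method. Reported as % decrease versus vehicle control group.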
# Rattus norvegicus [8] = experiment: Decrease in plasma glucose level in Sprague-Dawley rat at 3 mg/kg, po after 120 mins relative to control; assay type: functional; parameters: scale not given: the % may be the effect or the level left; procedure, shortened: as §3
# Rattus norvegicus [9] = experiment: Decrease in plasma glucose level in Sprague-Dawley rat at 3 mg/kg, po after 30 mins relative to control; assay type: functional; parameters: scale not given: the % may be the effect or the level left; procedure, shortened: as §3
# Rattus norvegicus [10] = experiment: Decrease in plasma glucose level in Sprague-Dawley rat at 3 mg/kg, po after 60 mins relative to control; assay type: functional; parameters: scale not given: the % may be the effect or the level left; procedure, shortened: as §3
# Rattus norvegicus [11] = experiment: Decrease in plasma glucose level in Sprague-Dawley rat at 3 mg/kg, po after 180 mins relative to control; assay type: functional; parameters: scale not given: the % may be the effect or the level left; procedure, shortened: as §3
EC50 [6] [nM],Structure (SMILES),Activity [1] [%],Activity [2] [%],Activity [3] [%],Activity (3T3-L1 [4]) [%],Activity (3T3-L1 [5]) [%],Activity (Rattus norvegicus [7]) [%],Activity (Rattus norvegicus [8]) [%],Activity (Rattus norvegicus [9]) [%],Activity (Rattus norvegicus [10]) [%],Activity (Rattus norvegicus [11]) [%]
–,CC(C)[C@H]1CC[C@H](C(=O)N[C@@H](Cc2ccc(OCCN(C)c3ccccn3)cc2)C(=O)O)CC1,26,83.7,41.5,–,–,–,–,–,–,–
–,CN(CCOc1ccc(CC2SC(=O)NC2=O)cc1)c1ccccn1 (configuration not stated) [ROSIGLITAZONE],–,–,–,35.87,38.8,–,–,–,–,–
960,CCOc1ccc(C[C@H](NC(=O)[C@H]2CC[C@H](C(C)C)CC2)C(=O)O)cc1,55.8,151.3,99.9,–,–,–,–,–,–,–
120,Cc1oc(-c2ccccc2)nc1CCOc1ccc(C[C@@H](NC(=O)[C@H]2CC[C@H](C(C)C)CC2)C(=O)O)cc1,105.2,487.4,200.9,–,–,21.2,17.3,36.4,33.7,11.4
708,O=C(O)[C@H](CC(=O)N1C[C@H]2CCCC[C@H]2C1)Cc1ccccc1 [MITIGLINIDE],52.5,120,66,–,–,16.5,87.3,36.2,61.7,70.3
–,CC(C)[C@H]1CC[C@H](C(=O)N[C@H](Cc2ccc(O)cc2)C(=O)O)CC1,34.2,122.2,69.6,–,–,–,–,–,–,–
–,CC(C)[C@H]1CC[C@H](C(=O)N[C@@H](Cc2ccc(OCCn3ccc4ccccc43)cc2)C(=O)O)CC1,35.7,146.6,74.9,–,–,–,–,–,–,–
–,CC(C)[C@H]1CC[C@H](C(=O)N[C@@H](Cc2ccc(OCCN(C)c3nc4ccccc4o3)cc2)C(=O)O)CC1,35.5,126.9,72.8,–,–,–,–,–,–,–
–,CC(C)[C@H]1CC[C@H](C(=O)N[C@H](Cc2ccc(OCCN(C)c3nc4ccccc4o3)cc2)C(=O)O)CC1,24.8,145.1,81.7,–,–,–,–,–,–,–
550,CCCCOc1ccc(C[C@H](NC(=O)[C@H]2CC[C@H](C(C)C)CC2)C(=O)O)cc1,73.4,326.2,136.7,–,–,–,–,–,–,–
540,Cc1oc(-c2ccccc2)nc1CCOc1ccc(C[C@H](NC(=O)[C@H]2CC[C@H](C(C)C)CC2)C(=O)O)cc1,68.5,329.2,131.2,46.01,38.14,4.73,11.3,8.51,4.47,2.07
–,CC(C)[C@H]1CC[C@H](C(=O)N[C@@H](Cc2ccc(OCc3ccc(C(F)(F)F)cc3)cc2)C(=O)O)CC1,47.9,156.9,76.7,–,–,–,–,–,–,–
–,CC(C)[C@H]1CC[C@H](C(=O)N[C@@H](Cc2ccccc2)C(=O)O)CC1 [(S)-NATEGLINIDE],26.4,61.1,35.3,–,–,–,–,–,–,–
–,CC(C)[C@H]1CC[C@H](C(=O)N[C@H](Cc2ccc(OCCn3ccc4ccccc43)cc2)C(=O)O)CC1,37.8,112,58.8,–,–,–,–,–,–,–
650,CCCCOc1ccc(C[C@@H](NC(=O)[C@H]2CC[C@H](C(C)C)CC2)C(=O)O)cc1,58.9,261.6,107.1,–,–,–,–,–,–,–
260,CCOc1ccc(C[C@@H](NC(=O)[C@H]2CC[C@H](C(C)C)CC2)C(=O)O)cc1,76.2,183.8,107.3,–,–,–,–,–,–,–
–,CC(C)[C@H]1CC[C@H](C(=O)N[C@H](Cc2ccc(OCCN(C)c3ccccn3)cc2)C(=O)O)CC1,24.4,59.4,36.2,–,–,–,–,–,–,–
1050,CC(C)[C@H]1CC[C@H](C(=O)N[C@@H](Cc2ccc(OCc3ccccc3)cc2)C(=O)O)CC1,53.1,225.9,147.5,–,–,–,–,–,–,–
2820,CC(C)[C@H]1CC[C@H](C(=O)N[C@H](Cc2ccc(OCc3ccccc3)cc2)C(=O)O)CC1,38.9,171.1,94.4,–,–,–,–,–,–,–
7590,CC(C)[C@H]1CC[C@H](C(=O)N[C@H](Cc2ccccc2)C(=O)O)CC1 [NATEGLINIDE],36.3,124.3,66.8,–,–,–,–,–,–,–
–,CC(C)[C@H]1CC[C@H](C(=O)N[C@H](Cc2ccc(OCc3ccc(C(F)(F)F)cc3)cc2)C(=O)O)CC1,29.8,152.1,85.6,–,–,–,–,–,–,–
–,CC(C)[C@H]1CC[C@H](C(=O)N[C@@H](Cc2ccc(O)cc2)C(=O)O)CC1,17.5,64.8,35.4,–,–,–,–,–,–,–
